We go through 39 molecules from PubChem BioAssay.

Active and inactive are the calls of the source.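 Rule for the calls: active = viability at or below 30% in both replicate assays; inconclusive = viability at or below 30% in just one of the two assays; inactive = the rest.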

The nature of the assay: HUVEC growth inhibition – cell-based, human, primary screen (AID 575).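 Note: 100% = median of untreated cell wells with 0.1% DMSO on each plate.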 The conditions noted are these: HUVEC proliferation, CellTiter-Glo luminescence, 72 h; at 10 µM; stronger effect = lower value. The method, boiled down: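 Test system: HUVEC primary cells. Quantity: 1250 endothelial cells in each well. Dosing: single-point 10 µM, DMSO 0.1% final. Incubation: 72 h treatment at 37 °C. Measured by: CTG luminescence. Control set: DMSO cell controls and MePR drug controls. Plate: collagen-coated 384-well format.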
On the technique in general: In ATP-based viability assays light output follows the ATP content of the culture.
In general, viability refers to a read-out of living cells in per cent, often relative to untreated cells. For `Cc1cc(C)cc(-n2ccnc2SCC(=O)Nc2ccc3c(c2)OCCO3)c1`, the viability is 90.7% (inactive).

For `CC(C)CNC(=O)c1ccccc1NC(=O)CN(c1ccc2c(c1)OCCO2)S(C)(=O)=O`, the viability was 96.8% (inactive). Next, `N#Cc1cnn(Cc2ccc(Cl)cc2)c1N`: 92.7% (inactive); `Cc1cc(C)c2cc(CN(CC3CCCO3)C(=O)NC3CCCCC3)c(=O)[nH]c2c1` (centres undefined): 92% (inactive); `Cc1cc2c(cc(C(=O)OCC(=O)NCc3cccs3)n2C(C)C)o1`: 37.3% (inactive). For `CCCOc1ccccc1NC(=O)c1ccc(N)cc1`, the viability is 100% (inactive). On to `COC(=O)/C=c1\sc2ncnn2c1=O`, for which the viability was 72.5% (inactive). For `COc1cccc(CN=CC2=C(O)CC(C)(C)CC2=O)c1OC` the value was 101% (inactive). For `CC(=O)Nc1ccc(NC(=O)C(C)Oc2ccccc2F)cc1` (centres undefined) the value was 113% (inactive). For `Cc1nnc(NC(=O)CSc2nnc(-c3ccc(S(=O)(=O)N4CCCC4)cc3)n2C)s1` the value was 104% (inactive); for `CCn1ncc(C2=NOC(C(=O)Nc3ccc4c(c3)OCO4)C2)c1C` (centres undefined), 108% (inactive). For the molecule `COC(=O)C1=CN(C)C=C(C(=O)OC)C1c1ccc(O)c(OC)c1`, the viability is 88.1% (inactive).

In the case of `COc1ccccc1-c1nc(SCc2ccccn2)n[nH]1`, the viability is 98.3% (inactive). Turning to `CCOC(=O)Cn1c(CN2CCOCC2)nc2c1c(=O)[nH]c(=O)n2C`, the viability is 97.5% (inactive). For `O=C(O)c1ccc2noc(-c3ccccc3)c2c1` the value was 86.9% (inactive). As for `O=S(CC(O)COCc1ccc(Cl)cc1)c1ccccn1` (centres undefined), the viability is 111% (inactive).

For `CCn1c(CCNC(=O)c2cccs2)nnc1SCC(=O)c1ccc(OC)cc1`, the viability is 95.7% (inactive). Next, `O=C(Cn1ncc2c(=O)oc3ccccc3c21)Nc1nc2ccccc2s1`: 97.2% (inactive). For `COCc1nnc(NS(=O)(=O)c2ccc(Br)cc2)s1` the value was 108% (inactive); for `COc1ccc(S(=O)(=O)NCc2ccc(C(=O)O)cc2)cc1`, 107% (inactive); for `Cc1ccc(S(=O)(=O)CC2CSc3nnc(C)c(=O)n32)cc1` (centres undefined), 125% (inactive). Consider `Cc1occc1C(=O)Nc1cccnc1`, for which the viability was 100% (inactive).

For `CN(C1CCCCC1)S(=O)(=O)c1ccc(S(=O)(=O)N2CCCC2)cc1`, the viability was 78.3% (inactive).

As for `Cn1cccc1Cc1nnc(SCC(=O)Nc2ccccc2F)n1CCc1ccccc1`, the viability was 89.4% (inactive).

In the case of `COc1ccc(C(=O)CSc2nc(C)cc(=O)[nH]2)cc1`, the viability is 99.7% (inactive).

In the case of `CCCCCC1CC(CC#CCN2CCOCC2)C(=O)O1` (centres undefined), the viability was 83.4% (inactive). Next, `O=C(COc1ccccc1)Nc1ccccc1N1CCN(c2ccccc2)CC1`: 96% (inactive). For `Brc1ccc(C2=Nn3c(nnc3-c3ccncc3)SC2)cc1` the value was 82.8% (inactive). Next, `Cc1nc2sc3c(c2c(=O)o1)CCC3`: 84.3% (inactive). With `Cc1ccc(S(=O)(=O)Cn2nnnc2CN(Cc2ccco2)Cc2cccs2)cc1`, the viability is 104% (inactive). For `CC(=O)NCc1ccc(C(=O)CSc2nnc(-c3ccncc3)n2Cc2ccccc2)o1` the value was 97% (inactive). Take `CCOC(=O)c1ccc(Oc2nc(NC)nc(OC)n2)cc1`: the viability is 103% (inactive). In the case of `O=P(O)(O)C(O)C(F)(F)C(F)(F)C(F)(F)C(F)F` (centres undefined), the viability is 110% (inactive).

Turning to `COc1ccc(C)cc1NC(=O)CN1CCN(S(=O)(=O)c2ccc(Cl)cc2)CC1`, the viability is 74.7% (inactive). As for `COc1ccc(OC)c2[nH]c(=O)c(CCNC(=O)CC(C)C)cc12`, the viability was 106% (inactive). Take `O=S(=O)(Cc1ccccc1)N1CCN(Cc2ccccc2)CC1`: the viability is 87.3% (inactive). As for `COC(=O)C1C(=O)C2=C(CC1C)NC(=O)CC2c1ccccc1` (centres undefined), the viability was 91.7% (inactive). As to `CC(C)CCNC(=O)C(c1ccco1)N(CC1CCCO1)C(=O)Cn1nnc2ccccc21` (centres undefined), the viability is 101% (inactive).

Consider `CC(C)COc1ccc(-c2nnn(CC(=O)N3CCCC3)n2)cc1`, for which the viability is 108% (inactive).
